# Results taken from ChEMBL document CHEMBL3779898, “3,3'-OH curcumin causes apoptosis in HepG2 cells through ROS-mediated pathway” (Eur J Med Chem, 2016).
# Calls of active or inactive are those of the source. The rule behind the calls is not given here.
# How the values were obtained:
# HepG2 [1] = test: Induction of apoptosis in human HepG2 cells assessed as early apoptotic cells at 50 uM after 24 hrs pretreated with 5 mM N-acetylcysteine for 1 hr by Annexin V-FITC/propidium iodide staining based flow cytometry (reference value: 2.8%); type: functional
# Procedure, shortened: (§1)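 HepG2 plated at 5×10^5/well, grown 24 h, then treated 24 h; where indicated, 1 h pretreatment with 5 mM GSH or NAC. Cells stained with Annexin V-FITC/PI; 10,000 cells per sample analysed by flow cytometry into early apoptotic, late apoptotic and necrotic quadrants; triplicate.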
# HepG2 [2] = test: Induction of apoptosis in human HepG2 cells assessed as early apoptotic cells at 12.5 uM after 24 hrs by Annexin V-FITC/propidium iodide staining based flow cytometry (reference value: 2.8%); type: functional; procedure, shortened: as §1
# HepG2 [3] = test: Induction of intracellular ROS production in human HepG2 cells at 50 uM after 3 to 6 hrs by DCFH-DA staining based flow cytometry in presence of 5mM N-acetylcysteine; type: functional, cell-based
# Procedure, shortened: (§2)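 HepG2 pretreated 1 h with 5 mM GSH or 5 mM NAC, then exposed to 50 μM compound for the indicated time; loaded with 3 μM DCFH-DA for 30 min at 37 °C in the dark, washed with PBS, DCF fluorescence read by flow cytometry (ex 488, em 530 nm).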
# HepG2 [4] = test: Induction of apoptosis in human HepG2 cells assessed as late apoptotic cells at 50 uM after 24 hrs pretreated with 5 mM glutathione for 1 hr by Annexin V-FITC/propidium iodide staining based flow cytometry (reference value: 5.4%); type: functional; procedure, shortened: as §1
# HepG2 [5] = test: Induction of intracellular ROS production in human HepG2 cells assessed as decrease in GSH/GSSG ratio at 50 uM incubated for 6 hrs by glutathione reductase-DTNB recycling assay relative to control; type: functional
# Procedure, shortened: (§3)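 HepG2 (5×10^5/well) grown 24 h, treated 6 h, then lysed in ice-cold 10 mM HCl by three freeze–thaw cycles; part of lysate used for protein. Proteins precipitated with 6.5% 5-sulfosalicylic acid; supernatant assayed for total GSH and GSSG by glutathione reductase–DTNB recycling; triplicate.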
# HepG2 [6] = test: Induction of apoptosis in human HepG2 cells assessed as necrotic cells at 50 uM after 24 hrs pretreated with 5 mM glutathione for 1 hr by Annexin V-FITC/propidium iodide staining based flow cytometry (reference value: 1.6%); type: functional; procedure, shortened: as §1
# HepG2 [7] = test: Induction of apoptosis in human HepG2 cells assessed as late apoptotic cells at 37.5 uM after 24 hrs by Annexin V-FITC/propidium iodide staining based flow cytometry (reference value: 5.4%); type: functional; procedure, shortened: as §1
# HepG2 [8] = test: Induction of intracellular ROS production in human HepG2 cells assessed as decrease in GSH/GSSG ratio incubated for 6 hrs by glutathione reductase-DTNB recycling assay; type: functional, cell-based; procedure, shortened: as §3
# HepG2 [9] = test: Cytotoxicity against human HepG2 cells assessed as reduction in cell viability at 50 uM after 48 hrs by MTT assay in presence of 5mM glutathione; type: functional, cell-based
# Procedure, shortened: (§4)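 HepG2 cells pretreated 1 h with 5 mM NAC or 5 mM GSH, then exposed to 50 μM test compound; viability measured by MTT (0.5 mg/mL, 4 h, DMSO solubilisation, 570 nm).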
# HepG2 [10] = test: Induction of apoptosis in human HepG2 cells assessed as early apoptotic cells at 25 uM after 24 hrs by Annexin V-FITC/propidium iodide staining based flow cytometry (reference value: 2.8%); type: functional; procedure, shortened: as §1
# HepG2 [11] = test: Induction of apoptosis in human HepG2 cells assessed as necrotic cells at 25 uM after 24 hrs by Annexin V-FITC/propidium iodide staining based flow cytometry (reference value: 1.6%); type: functional; procedure, shortened: as §1
# HepG2 [12] = test: Induction of apoptosis in human HepG2 cells after 24 hrs by Annexin V-FITC/propidium iodide staining based flow cytometry; type: functional, cell-based; procedure, shortened: as §1
# HepG2 [13] = test: Induction of apoptosis in human HepG2 cells assessed as necrotic cells at 12.5 uM after 24 hrs by Annexin V-FITC/propidium iodide staining based flow cytometry (reference value: 1.6%); type: functional; procedure, shortened: as §1
# HepG2 [14] = test: Induction of intracellular ROS production in human HepG2 cells at 50 uM after 6 hrs by DCFH-DA staining based flow cytometry relative to control; type: functional
# Procedure, shortened: (§5)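 Cells treated with 50 μM compound for 6 h, with or without 1 h catalase pretreatment; stained with 3 μM DCFH-DA for 30 min at 37 °C in the dark, washed, DCF fluorescence read by flow cytometry (488/530 nm); triplicate.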
# HepG2 [15] = test: Induction of apoptosis in human HepG2 cells assessed as late apoptotic cells at 50 uM after 24 hrs pretreated with 5 mM N-acetylcysteine for 1 hr by Annexin V-FITC/propidium iodide staining based flow cytometry (reference value: 5.4%); type: functional; procedure, shortened: as §1
# HepG2 [16] = test: Induction of mitochondrial membrane potential loss in human HepG2 cells at 50 uM after 18 hrs by rhodamine 123 staining based flow cytometry in presence of 5mM glutathione; type: functional, cell-based
# Procedure, shortened: (§6)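 HepG2 pretreated 1 h with 5 mM GSH or 5 mM NAC, then exposed to 50 μM compound for the indicated time; Rhodamine 123 fluorescence measured by flow cytometry; triplicate.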
# HepG2 [17] = test: Potency index, ratio of curcumin IC50 to compound IC50 for human HepG2 cells; type: functional
# Procedure, shortened: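 Derived from MTT IC50 values in HepG2 after 48 h treatment, means of three determinations.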
# HepG2 [18] = test: Induction of intracellular ROS production in human HepG2 cells at 50 uM after 6 hrs by DCFH-DA staining based flow cytometry in presence of catalase; type: functional, cell-based; procedure, shortened: as §5
# HepG2 [19] = test: Induction of lipid peroxidation in human HepG2 cells assessed as increase in malondialdehyde formation after 18 hrs; type: functional, cell-based
# Procedure, shortened: (§7)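 HepG2 (5×10^5/well) grown 24 h, treated 18 h at 6.25, 25, 37.5 or 50 μM, lysed in ice-cold water by freeze–thaw. Lysate heated 1 h at 95 °C with 0.4% thiobarbituric acid, 0.5% SDS, 9.4% acetic acid (pH 3.5), centrifuged, A532 read. MDA quantified against a tetramethoxypropane standard curve, expressed as pmol/mg protein; triplicate.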
# HepG2 [20] = test: Induction of mitochondrial membrane potential loss in human HepG2 cells at 50 uM after 18 hrs by rhodamine 123 staining based flow cytometry in presence of 5mM N-acetylcysteine; type: functional, cell-based; procedure, shortened: as §6
# HepG2 [21] = test: Induction of apoptosis in human HepG2 cells assessed as necrotic cells at 50 uM after 24 hrs by Annexin V-FITC/propidium iodide staining based flow cytometry (reference value: 1.6%); type: functional; procedure, shortened: as §1
# Serum = test: Stability in RPMI-1640 medium containing 10% fetal calf serum at 25 uM incubated for 20 to 120 mins at 25 degC; type: ADME, Bos taurus; settings: cattle
# HepG2 [22] = test: Induction of apoptosis in human HepG2 cells assessed as early apoptotic cells at 50 uM after 24 hrs by Annexin V-FITC/propidium iodide staining based flow cytometry (reference value: 2.8%); type: functional; procedure, shortened: as §1
# HepG2 [23] = test: Induction of apoptosis in human HepG2 cells assessed as late apoptotic cells at 50 uM after 24 hrs by Annexin V-FITC/propidium iodide staining based flow cytometry (reference value: 5.4%); type: functional; procedure, shortened: as §1
# HepG2 [24] = test: Induction of apoptosis in human HepG2 cells assessed as late apoptotic cells at 12.5 uM after 24 hrs by Annexin V-FITC/propidium iodide staining based flow cytometry (reference value: 5.4%); type: functional; procedure, shortened: as §1
# HepG2 [25] = test: Induction of superoxide radical generation production in human HepG2 cells at 50 uM incubated for 6 hrs by DHE staining based flow cytometry; type: functional, cell-based
# Procedure, shortened: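 Cells incubated 6 h with 50 μM compound, stained with 3 μM DHE for 30 min at 37 °C in the dark, and analysed by flow cytometry; triplicate.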
# HepG2 [26] = test: Induction of lipid peroxidation in human HepG2 cells assessed as increase in malondialdehyde formation at 50 uM after 18 hrs relative to control; type: functional; procedure, shortened: as §7
# HepG2 [27] = test: Induction of apoptosis in human HepG2 cells assessed as early apoptotic cells at 37.5 uM after 24 hrs by Annexin V-FITC/propidium iodide staining based flow cytometry (reference value: 2.8%); type: functional; procedure, shortened: as §1
# HepG2 [28] = test: Induction of apoptosis in human HepG2 cells assessed as necrotic cells at 37.5 uM after 24 hrs by Annexin V-FITC/propidium iodide staining based flow cytometry (reference value: 1.6%); type: functional; procedure, shortened: as §1
# HepG2 [29] = test: Cytotoxicity against human HepG2 cells assessed as reduction in cell viability after 48 hrs by MTT assay; type: functional, cell-based; settings: HepG2, 48 h
# Procedure, shortened: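 HepG2 seeded at 3×10^3/well, grown 24 h, then exposed to compounds for 48 h. MTT (0.5 mg/mL) added for 4 h, formazan dissolved in DMSO, absorbance read at 570 nm. IC50 = concentration giving 50% loss of viability; mean ± SD of three determinations.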
# HepG2 [30] = test: Induction of apoptosis in human HepG2 cells assessed as necrotic cells at 50 uM after 24 hrs pretreated with 5 mM N-acetylcysteine for 1 hr by Annexin V-FITC/propidium iodide staining based flow cytometry (reference value: 1.6%); type: functional; procedure, shortened: as §1
# HepG2 [31] = test: Induction of intracellular ROS production in human HepG2 cells at 50 uM after 3 to 6 hrs by DCFH-DA staining based flow cytometry in presence of 5mM glutathione; type: functional, cell-based; procedure, shortened: as §2
# HepG2 [32] = test: Induction of apoptosis in human HepG2 cells assessed as early apoptotic cells at 50 uM after 24 hrs pretreated with 5 mM glutathione for 1 hr by Annexin V-FITC/propidium iodide staining based flow cytometry (reference value: 2.8%); type: functional; procedure, shortened: as §1
# HepG2 [33] = test: Cellular uptake in human HepG2 cells at 50 uM after 1 hr; type: ADME, cell-based; settings: hepg2, 1 h
# Procedure, shortened: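 HepG2 cells exposed to 50 μM for varying incubation periods; cells lysed, lysate extracted with methanol, and uptake estimated by absorbance of the extract.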
# HepG2 [34] = test: Cytotoxicity against human HepG2 cells assessed as reduction in cell viability at 50 uM after 48 hrs by MTT assay in presence of 5mM N-acetylcysteine; type: functional, cell-based; procedure, shortened: as §4
# HepG2 [35] = test: Induction of apoptosis in human HepG2 cells assessed as late apoptotic cells at 25 uM after 24 hrs by Annexin V-FITC/propidium iodide staining based flow cytometry (reference value: 5.4%); type: functional; procedure, shortened: as §1
compound,measurement,setting,value
O=C(/C=C/c1cccc(O)c1)CC(=O)/C=C/c1cccc(O)c1,Activity,HepG2 [1],2.8%
same,Activity,HepG2 [2],2.8%
same,Activity,HepG2 [3],inactive
same,Activity,HepG2 [4],6.3%
same,fold change (FC),HepG2 [5],2
same,Activity,HepG2 [6],2%
same,Activity,HepG2 [7],28.5%
same,Activity,HepG2 [8],Dose-dependent effect
same,Activity,HepG2 [9],inactive
same,Activity,HepG2 [10],7%
same,Activity,HepG2 [11],7%
same,Activity,HepG2 [12],Dose-dependent effect
same,Activity,HepG2 [13],2.8%
same,fold change (FC),HepG2 [14],5
same,Activity,HepG2 [15],6.8%
same,Activity,HepG2 [16],inactive
same,Ratio IC50,HepG2 [17],3.5
same,Activity,HepG2 [18],inactive
same,Activity,HepG2 [19],Dose-dependent effect
same,Activity,HepG2 [20],inactive
same,Activity,HepG2 [21],7.6%
same,Stability,Serum,Stable
same,Activity,HepG2 [22],1.4%
same,Activity,HepG2 [23],80.2%
same,Activity,HepG2 [24],5.7%
same,Activity,HepG2 [25],inactive
same,fold change (FC),HepG2 [26],1
same,Activity,HepG2 [27],19.1%
same,Activity,HepG2 [28],45%
same,IC50,HepG2 [29],15.1 µM
same,Activity,HepG2 [30],2.2%
same,Activity,HepG2 [31],inactive
same,Activity,HepG2 [32],3%
same,Drug uptake,HepG2 [33],Active
same,Activity,HepG2 [34],inactive
same,Activity,HepG2 [35],12.4%
COc1cccc(/C=C/C(=O)CC(=O)/C=C/c2cccc(OC)c2)c1,IC50,HepG2 [29],83.4 µM
O=C(/C=C/c1ccccc1)CC(=O)/C=C/c1ccccc1,IC50,HepG2 [29],> 200 µM
O=C(/C=C/c1ccccc1O)CC(=O)/C=C/c1ccccc1O,IC50,HepG2 [29],50 µM
COc1ccccc1/C=C/C(=O)CC(=O)/C=C/c1ccccc1OC,IC50,HepG2 [29],125 µM
COc1ccc(/C=C/C(=O)CC(=O)/C=C/c2ccc(OC)cc2)cc1,IC50,HepG2 [29],> 200 µM
O=C(/C=C/c1ccc(C(F)(F)F)cc1)CC(=O)/C=C/c1ccc(C(F)(F)F)cc1,IC50,HepG2 [29],> 200 µM
